From PubChem
The list is not random: actives were taken first. Their share in the collection is about 1.9%.
CHRM4 antagonist = human M4 muscarinic receptor antagonists, primary screen, CHO cells, Fluo-8 calcium fluorescence; CHO-hM4 cells, ACh EC80; Muscarinic acetylcholine receptor M4 (Homo sapiens), P08173; actives 0.73% (n = 360,000); AID 624125, 2012; inhibition, % at 3 µM;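 active = inhibition above its plate's cutoff, the mean inhibition of sample wells plus 3 SD, cut at about 27% in these data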;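 also: 0% = acetylcholine EC80 with DMSO and 100% = DMSO without agonist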
Target sequence (P08173 whole entry, looked up): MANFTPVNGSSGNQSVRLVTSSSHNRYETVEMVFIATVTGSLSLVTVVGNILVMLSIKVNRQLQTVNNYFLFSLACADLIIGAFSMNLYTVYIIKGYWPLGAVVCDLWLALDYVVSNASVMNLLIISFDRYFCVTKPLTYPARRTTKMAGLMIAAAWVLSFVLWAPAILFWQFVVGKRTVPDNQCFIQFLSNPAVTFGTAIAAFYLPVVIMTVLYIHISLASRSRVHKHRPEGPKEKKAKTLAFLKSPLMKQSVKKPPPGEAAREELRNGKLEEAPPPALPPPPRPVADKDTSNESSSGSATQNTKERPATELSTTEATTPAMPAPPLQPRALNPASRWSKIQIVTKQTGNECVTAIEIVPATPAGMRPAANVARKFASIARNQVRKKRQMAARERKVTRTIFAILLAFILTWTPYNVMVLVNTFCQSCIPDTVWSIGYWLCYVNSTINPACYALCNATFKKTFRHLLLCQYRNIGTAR
CHRM5 antagonist = human M5 muscarinic receptor antagonists, primary screen, CHO cells, Fluo-8 calcium fluorescence. Muscarinic acetylcholine receptor M5 (Homo sapiens), P08912. actives 0.59% (n = 360,000). CHO-hM5 cells, ACh EC80. inhibition, % at 3 µM;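 active = inhibition above a per-plate cutoff, the mean of that plate's test compounds plus 3 SD, cut at about 27% in these data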;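 also: 0% = acetylcholine EC80 with DMSO and 100% = DMSO without agonist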
CHRM5 PAM = human M5 muscarinic receptor positive allosteric modulators, primary screen, CHO-K1 cells, Fluo-8 calcium fluorescence; CHO-K1 hM5, ACh EC20 PAM; 0% = ACh EC20, 100% = ACh EC100; activation, % at 3 µM; actives 0.3% (n = 360,000); AID 624038, 2012;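 active = activation above the run cutoff, the mean activation of all test compounds plus 3 SD, cut at about 18% in these data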
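Test system: CHO-K1 hM5 cells / Doses: single-point, 3 µM nominal / Times: Post-acetylcholine fluorescence recording 140 s / Technique: Fluo-8 calcium fluorescence / Measure: Max/basal fluorescence ratio as % of EC20–EC100 ACh window / Benchmarks: low control EC20 acetylcholine (0%), high control EC100 acetylcholine (100%) / Replicates: one well per compound, no replicates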
M5 ag = human M5 muscarinic receptor agonists, primary screen, CHO-K1 cells, Fluo-8 calcium fluorescence; CHO-K1 hM5 cells; 0% DMSO wells, 100% maximal acetylcholine response; activation, % at 3 µM; actives 0.19% (n = 360,000);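 active = activation above the run's mean over test compounds plus 3 SD, cut at about 23% in these data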;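 also: signal is peak over basal fluorescence ratio across the kinetic read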
CHRM4 PAM = human M4 muscarinic receptor positive allosteric modulators, primary screen, CHO-K1 cells, Fluo-8 calcium fluorescence | AID 624126, 2012 | CHO-K1 hM4/Gqi5, ACh EC20; 0% = ACh EC20, 100% = maximal ACh | actives 0.4% (n = 360,000) | Muscarinic acetylcholine receptor M4 (Homo sapiens), P08173 | activation, % at 3 µM;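 active = activation above its plate's cutoff, the mean activation of sample wells plus 3 SD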
M4 ag = human M4 muscarinic receptor agonists, primary screen, CHO-K1 cells, Fluo-8 calcium fluorescence | AID 624127, 2012 | actives 0.14% (n = 360,000) | CHO-K1 hM4/Gqi5; vehicle 0%, full acetylcholine response 100% | activation, % at 3 µM;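 active = activation above the run mean over all test wells plus 3 SD, cut at about 32% in these data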;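 also: peak over basal fluorescence ratio per well then scaled between controls; 0% = DMSO wells and 100% = acetylcholine at EC100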
An asterisk follows results filed as active.

SMILES	CHRM4 antagonist	CHRM5 antagonist	CHRM5 PAM	M5 ag	CHRM4 PAM	M4 ag
OCC1(Cc2ccccc2)CCCN(Cc2ccc(-c3ccco3)cc2)C1 (stereo not drawn)	12.4	13.5	-9.0	-8.0	-25.6	12.0
CN(C)c1ccc(/C=C(/C#N)C(=O)Nc2nc3c(s2)CCN(Cc2ccccc2)C3)cc1	8.8	24.3	-27.6	48.8*	-4.7	13.7
COc1ccc(C(CNC(=O)c2cccc(S(=O)(=O)N3CCc4ccccc43)c2)N(C)C)cc1 (stereo not drawn)	15.6	5.2	-10.1	-9.8	-9.6	4.2
N#Cc1ccc(C(=O)Nc2nnc(-c3cccs3)o2)cc1	-6.6	7.8	-0.3	0.2	4.0	0.3
COc1cc2ccccc2nn1	-3.6	8.8	-5.8	0.2	-23.1	0.0
CC1CN(C)C(C)CC1OC(=O)C(c1ccccc1)c1ccccc1 (stereo not drawn)	60.9*	68.4*	-29.2	-17.1	-14.8	0.6
O=C(NCc1ccccc1)C1=C[C@@H](c2coc3ccccc3c2=O)C[C@@H](OCCCCO)O1	3.1	27.8*	-9.3	-4.1	-10.9	5.7
O=c1c2c(nc3nc(CCc4ccccc4)[nH]n13)CCC2	-11.5	-5.5	21.6*	-4.1	7.5	-0.6
Cc1ccc(-c2csc(N/N=C/c3ccco3)n2)cc1	-0.8	9.4	-7.1	3.8	9.3	-0.5
COc1ccc(-c2cc(-c3nc4ccccn4c3NCc3ccccc3)ccc2OC)cc1	84.0*	48.2*	-37.9	-0.4	-15.9	25.9
COC(=O)c1ccc(N2CCN(C)CC2)c(NC(=O)c2ccc(Br)o2)c1	-3.5	4.5	-3.2	-1.3	-3.9	4.0
CCCNC(=O)C1(C)CCN(Cc2ccc(C(=O)OCC)cc2)C1 (stereo not drawn)	8.5	11.0	-4.0	-1.7	-8.4	1.6
COC(=O)C(/C=N/OCc1ccc([N+](=O)[O-])cc1)NC(=O)c1cccc(Cl)c1 (stereo not drawn)	11.5	-0.9	-9.8	33.8*	10.2	29.1
CC[C@@H](C)[C@@H]1CN([C@@H](C)CN2CCC[C@H]2CN2C(N)=NC[C@@H]2Cc2ccccc2)C(=N)N1CCCC1CCCC1	64.9*	4.6	-40.9	-10.9	-15.2	0.3
COc1ccc(-c2noc(CN3CCCCC3c3nccn3C)n2)cc1 (stereo not drawn)	10.3	11.5	-13.4	-16.1	-18.1	0.3
Cc1nn(CC(=O)N(C)C2CCS(=O)(=O)C2)c(C)c1S(=O)(=O)N(C)C (stereo not drawn)	-2.2	-3.4	3.5	3.0	8.4	0.3
Cc1noc(C)c1S(=O)(=O)N1CCCN(C(=O)/C=C/c2ccccc2F)CC1	3.0	0.3	5.3	-1.3	3.1	1.6
C[N+](C)(C)CC(=O)N/N=C/c1c2ccccc2cc2ccccc12	1.1	18.6	-12.0	32.0*	0.6	0.3
Nc1ccc(-c2c3ccc(=O)cc-3oc3cc(O)ccc23)cc1C(=O)O	62.8*	30.1*	-20.7	203.2*	-23.7	548.1*
CC1=CC(C)(C)N(C(=O)CNC2CCCCC2)c2cc(C)ccc21	47.1*	40.5*	-32.6	-13.4	-25.0	0.6
CC(C)Oc1cccc(-c2cc(C(=O)N3CCN(c4ncccn4)CC3)c3ccccc3n2)c1	33.7*	18.2	-22.1	9.8	-21.8	14.5
O=C(N/N=C/c1ccc(N2CCOCC2)c([N+](=O)[O-])c1)c1ccc(F)cc1	-6.8	0.2	-6.2	2.0	-4.3	5.8
CC(=O)c1ccc2c(c1)N(CCCN(C)C)c1ccccc1S2	33.6*	69.5*	-18.4	-0.9	-17.4	1.9
COc1cccc(C(=O)OCC(=O)c2c(N)n(C)c(=O)n(C)c2=O)c1	0.7	4.8	-1.0	1.1	-0.1	1.4
CCN1C(=O)[C@H]2[C@@H](c3ccc(OC)cc3)N[C@]3(CCCN(Cc4ccc(OC)cc4)C3=O)[C@H]2C1=O	-1.2	4.3	1.0	0.6	3.1	0.5
SMILES	CHRM4 antagonist	CHRM5 antagonist	CHRM5 PAM	M5 ag	CHRM4 PAM	M4 ag
Cc1cc(N2CCCCC2)nc(NCc2ccccc2)n1	7.9	7.6	-24.3	33.3*	-17.2	36.8*
Cc1ccc(-c2c[n+](CC(=O)Nc3c(C)cccc3C)c3n2CCC3)cc1	2.5	-15.0	16.2	-1.2	-9.0	-0.3
COC(=O)CN1CCN(C(c2ccccc2)c2ccccc2)CC1	8.8	1.6	1.0	-7.3	-6.5	-0.4
Cc1ccc(S(=O)(=O)NCc2ccc(C(=O)N3CCN(c4ccc([N+](=O)[O-])cc4)CC3)cc2)cc1	-1.6	9.4	-2.9	3.4	-3.4	4.7
O=S(=O)(c1ccc(Cl)c(Cl)c1)c1snnc1-c1ccccc1	40.4*	10.7	-17.1	-8.2	-18.8	-1.9
O=S(=O)(Nc1nc2ccccc2[nH]1)c1ccc(Cl)cc1	67.5*	49.6*	-17.4	-7.2	-28.9	4.7
Oc1ccc(Cl)cc1C=Nc1ccc2c3c(cccc13)CC2	36.1*	35.1*	-14.0	52.9*	-24.9	71.2*
CC(=O)Nc1ccc(NC(=O)Nc2cccc(Cl)c2)cc1	-3.5	3.8	-5.2	2.8	-2.0	2.7
Cc1ccc(NS(=O)(=O)c2ccc(C(=O)N3CCCC(C(F)(F)F)C3)cc2)cc1 (stereo not drawn)	13.6	13.2	-12.4	53.8*	-5.6	34.1*
CCCCC[C@H](C)N1C[C@H](COCc2ccccc2)Oc2cc(N3CCC[C@@H]3COC)ccc2S1(=O)=O	-0.1	6.3	-10.9	3.1	2.3	-0.1
COc1cccc(C(=O)NC(=S)Nc2ccc(N3CCCC3)cc2)c1	-14.6	6.9	-1.9	-5.5	-10.4	0.1
CC1(C)CN=C(NC2CCCCC2)S1	42.8*	10.8	-9.2	-6.5	-14.3	0.7
COc1ccc(/C=C/C(=O)CC(O)(c2ccccc2)C(F)(F)F)cc1 (stereo not drawn)	-1.4	2.8	-10.7	-4.9	-13.6	1.3
CCCCN1C(=O)/C(=C/C=C2/CC(C)(C)CN2C)SC1=S	24.7	36.1*	-14.7	46.8*	-10.8	34.2*
CCOc1ccc(S(=O)(=O)Nc2ccc(C(=O)N3CC(C)OC(C)C3)cc2)cc1 (stereo not drawn)	12.1	8.9	-6.6	30.0*	-7.2	16.2
CC(NCc1ccc(S(N)(=O)=O)cc1)C(=O)NCc1ccccc1 (stereo not drawn)	7.9	5.8	3.6	-1.0	-0.4	-0.2
